From PubChem
In the library only some 4.1% were active in any assay of this set; here they are far more common.
KCNQ1 block: human KCNQ1 channel inhibition; 310,000 compounds, 1.3% hits; CHO-K1 KCNQ1, FluxOR thallium flux fluorescence; stronger effect = higher value; AID 2642; B-score at 10 µM; P51787;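 active = compounds whose thallium flux B-score, printed positive for inhibition, exceeds three library SD while starting fluorescence stays within three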;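 also: channel opened by potassium depolarization with thallium stimulus after 20 min compound exposure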
KCNK9 inh: human KCNK9 channel inhibition | Q9NPC2 | HEK293 KCNK9, FluxOR thallium flux fluorescence; stronger effect = lower value | B-score at 10 µM | 310,000 compounds, 1.2% hits | AID 488922;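 active = ratio B-score over 3 SD below the library mean, with starting fluorescence within 5 SD of its mean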;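 also: negative B-score means less thallium flux so channel inhibition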
Target sequence (Q9NPC2 whole entry, looked up): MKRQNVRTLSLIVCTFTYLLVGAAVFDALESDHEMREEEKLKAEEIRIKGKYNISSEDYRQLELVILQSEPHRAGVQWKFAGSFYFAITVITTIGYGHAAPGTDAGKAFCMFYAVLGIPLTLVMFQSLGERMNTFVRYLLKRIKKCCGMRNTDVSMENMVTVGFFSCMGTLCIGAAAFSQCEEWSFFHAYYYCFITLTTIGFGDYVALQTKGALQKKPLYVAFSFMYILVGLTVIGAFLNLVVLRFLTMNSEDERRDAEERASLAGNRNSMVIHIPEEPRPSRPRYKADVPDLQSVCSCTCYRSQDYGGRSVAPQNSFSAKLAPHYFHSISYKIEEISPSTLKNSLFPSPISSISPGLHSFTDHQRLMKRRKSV
KCNK3 inh: human KCNK3 channel inhibition, primary screen | O14649 | AID 602410 | CHO-KCNK3 thallium flux, FluxOR fluorescence; stronger effect = lower value | B-score at 10 µM | 340,000 compounds, 0.84% hits;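 active = B-score under library mean minus 4 SD, starting fluorescence ratio at most library mean plus 5 SD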;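 also: more negative B-score means stronger inhibition of thallium flux through KCNK3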
Target sequence (O14649 whole entry, looked up): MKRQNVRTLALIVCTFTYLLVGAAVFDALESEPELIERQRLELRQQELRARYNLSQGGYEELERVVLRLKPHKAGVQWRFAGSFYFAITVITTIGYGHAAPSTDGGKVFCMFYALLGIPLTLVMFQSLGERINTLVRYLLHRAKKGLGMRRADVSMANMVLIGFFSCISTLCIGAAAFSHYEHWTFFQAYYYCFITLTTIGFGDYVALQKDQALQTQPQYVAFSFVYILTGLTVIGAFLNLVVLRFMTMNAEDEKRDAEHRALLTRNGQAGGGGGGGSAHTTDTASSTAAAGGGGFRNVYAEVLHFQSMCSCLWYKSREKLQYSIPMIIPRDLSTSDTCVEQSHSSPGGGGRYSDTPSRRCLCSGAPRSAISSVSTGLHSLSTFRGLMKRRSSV
hERG rescue: compounds protecting human hERG from proarrhythmic drug block. Q12809. CHO-hERG, FluxOR thallium flux, dofetilide IC70 present. activation (rescue from dofetilide block), less the hit threshold, % at 10 µM. 310,000 compounds, 0.51% hits;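 active = activation above the mean of controls blocked by dofetilide plus 5 SD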;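 also: thallium influx through hERG after potassium depolarization seen as dye fluorescence rise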
KCNQ1 act: potentiates or activates the human KCNQ1 potassium channel; P51787; CHO-K1 KCNQ1, thallium flux FluxOR fluorescence; stronger effect = higher value; B-score at 10 µM; 310,000 compounds, 0.35% hits;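 active = fluorescence ratio B-score, a plate-corrected score, at least three library SD, with initial intensity B-score within 5 SD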
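Medium – assay buffer, equal DMSO in all wells · Material – CHO-K1 cell line with stable KCNQ1 potassium channel expression · Signal – kinetic FluxOR thallium fluorescence, 10-s 1-Hz baseline, 110-s post-stimulus read · Compound – single concentration per compound, DMSO matched to controls · Schedule – 37 °C overnight plating, 90-min dark dye load, 20-min compound pretreatment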
Cl transport mod: KCC2 (human) Cl- transport modulation. Q9H2X9. KCC2 cells, thallium flux FluoZin-2 fluorescence. B-score of Tl+ flux slope (higher = more flux/activation; lower = inhibition) at 10 µM. 190,000 compounds, 2.2% hits. AID 1456;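 active = thallium flux slope and its plate-corrected score both differing from the plate sample mean at a set confidence after two filtering rounds, in either direction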;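 also: slope of fluorescence scaled to starting intensity during 10 to 20 s after thallium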
KCC2 sec1: KCC2 (human) modulation, secondary assay; shares compounds with Cl transport mod; HEK293-KCC2, thallium flux, FluoZin2 fluorescence; stronger effect = higher value; normalised thallium flux (F/F0 slope) at 10 µM; 3,700 compounds, 15% hits; AID 1713;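 active = thallium flux slope above the same plate's solvent-only control mean plus 3 SD; inconclusive = the two replicate wells disagree; inactive = no significant difference from solvent-only control wells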
KCC2 bumet counter: thallium flux despite bumetanide block in KCC2 cells, secondary assay 3 | shares compounds with Cl transport mod | HEK293-KCC2 + bumetanide/ouabain, thallium flux FluoZin2; stronger effect = higher value | normalized thallium flux at 10 µM | 3,700 compounds, 49% hits | AID 1714;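 active = thallium entry rate above the same plate's blocked-transporter control wells by more than 3 SD; inconclusive = the two repeat wells disagree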;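 also: raw slope of fluorescence over initial fluorescence between 10 and 20 s after thallium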
KCC2 sec2: KCC2 (human) modulation, second secondary assay. shares compounds with Cl transport mod. HEK293-KCC2, thallium flux FluoZin2 fluorescence; actives lie on both sides; F/F0 rise rate, 10–20 s post-thallium. normalized thallium flux at 10 µM. 3,700 compounds, 23% hits. AID 1715;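 active = thallium flux slope more than 3 SD above or below the plate's solvent-only control mean, mostly below; inconclusive = the two repeat wells disagreed; inactive = no significant shift from solvent-only controls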
HEK293 Tl flux: parental HEK flux effect, counter-screen | shares compounds with Cl transport mod | HEK293 parental cells, thallium flux FluoZin2, ouabain; baseline-ratio fluorescence slope, 10–20 s after thallium | thallium flux rate (normalised fluorescence) at 10 µM | 3,700 compounds, 46% hits | AID 1716;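 active = thallium flux rate significantly above the same plate's solvent-only control wells, beyond their mean plus 3 SD; inconclusive = the two replicate wells gave conflicting results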
KCC2 retest ouab: modulates human KCC2 on retest with ouabain; 3,700 compounds, 48% hits; shares compounds with Cl transport mod; HEK293-KCC2, thallium flux FluoZin2 fluorescence; bidirectional: low = inhibitor, high = activator; raw Tl+ flux slope (below DMSO = inhibition, above = activation) at 10 µM;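 active = thallium flux slope beyond 3 SD from same-plate DMSO control mean in most replicates, usually higher, sometimes lower; inconclusive = repeat tests gave conflicting results; inactive = no significant difference from controls in most replicates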;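 also: slope of initial-normalized fluorescence between seconds 10 and 20 after thallium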
HEK293 Tl flux2: counter-screen for KCC2 modulators: effect in parental HEK293 cells; 3,700 compounds, 33% hits; thallium flux slope at 10 µM; thallium flux FluoZin-2 fluorescence slope; shares compounds with Cl transport mod;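 active = thallium flux slope above the same plate's solvent-control mean plus 3 SD in both duplicate wells; inconclusive = duplicate wells that disagreed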;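 also: run without ouabain in cells lacking the KCC2 cotransporter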
Large screens that a line does not name were inactive (follow-up assays come after a bar, where shown).

O=C(Nc1ccc2ccccc2c1)C(=O)C1C(=O)Nc2ccccc21 (configuration not stated)	Cl transport mod 25.1 (no result: KCNK3 inh) | KCC2 sec1 inconclusive | KCC2 bumet counter 0.0225 | KCC2 sec2 inconclusive | HEK293 Tl flux 0.0176 | KCC2 retest ouab inactive | HEK293 Tl flux2 0.0174
Cc1ccc(/C=C2\SC(=S)N(/N=C/c3cc([N+](=O)[O-])ccc3O)C2=O)o1	KCNQ1 block 6, Cl transport mod 3.8 | KCC2 sec1 inactive | KCC2 bumet counter 0.013 | KCC2 sec2 inactive | HEK293 Tl flux 0.0096 | KCC2 retest ouab 0.028 | HEK293 Tl flux2 inactive
COc1cccc(C2C(C(N)=O)=C(C)Nc3nc(CCCO)nn32)c1 (configuration not stated)	none (no result: Cl transport mod)
CC(C)(C)C1CCC(=O)N(CCSc2ccccc2)CC1 (configuration not stated)	none (no result: Cl transport mod)
CN1C(C(=O)NCCc2cccs2)CC2Cn3c(nc4cc5ccccc5cc43)C21 (configuration not stated)	Cl transport mod -2.82 | KCC2 sec1 inactive | KCC2 bumet counter inactive | KCC2 sec2 inactive | HEK293 Tl flux inactive | KCC2 retest ouab inactive | HEK293 Tl flux2 inactive
CC(NC(=O)Cc1cccs1)c1ccc2c(c1)OCO2 (configuration not stated)	Cl transport mod 1.7 | KCC2 sec1 inactive | KCC2 bumet counter inactive | KCC2 sec2 inactive | HEK293 Tl flux inactive | KCC2 retest ouab inactive | HEK293 Tl flux2 inactive
COc1ccccc1C=C1SC(=S)NC1=O	none (no result: KCNQ1 block, KCNK9 inh, hERG rescue, KCNQ1 act, Cl transport mod)
COc1ccc(NC(=O)CSc2nc(-c3ccncc3)nn2CC(=O)N2CCCC2)cc1	Cl transport mod -4.25 | KCC2 sec1 inactive | KCC2 bumet counter inactive | KCC2 sec2 inactive | HEK293 Tl flux inactive | KCC2 retest ouab inactive | HEK293 Tl flux2 inactive
CCCCCCc1cc2cc(C(=O)Nc3ccccc3OC)c(=O)oc2cc1O	none
Cc1ccc(NC(=O)CSCc2ccc(F)cc2)cc1	none
O=C(CCNS(=O)(=O)c1cccc2nonc12)Nc1ccc(Cl)cc1	none (no result: Cl transport mod)
CN(C)c1cccc(C(=O)NNC(=O)CN2C(=O)C3CC=CCC3C2=O)c1 (configuration not stated)	none (no result: KCNQ1 block, KCNK9 inh, hERG rescue, KCNQ1 act, Cl transport mod)
COC(=O)c1ccc(C)cc1	none (no result: KCNQ1 block, KCNK9 inh, hERG rescue, KCNQ1 act, Cl transport mod)
O=C1NC(=O)/C(=C/c2ccccc2OCc2ccccc2)S1	Cl transport mod -5.68 | KCC2 sec1 inactive | KCC2 bumet counter inactive | KCC2 sec2 inactive | HEK293 Tl flux inactive | KCC2 retest ouab 0.0153 | HEK293 Tl flux2 inconclusive
CN1/C(=C\C(=S)NC(=O)c2cccc(Br)c2)C(C)(C)c2ccccc21	Cl transport mod 4.6 | KCC2 sec1 inactive | KCC2 bumet counter 0.014 | KCC2 sec2 inactive | HEK293 Tl flux inconclusive | KCC2 retest ouab inconclusive | HEK293 Tl flux2 inactive
CCOC(=O)N1CCN(C(=O)COc2ccc(S(=O)(=O)NCC(C)C)cc2C)CC1	none (no result: Cl transport mod) | KCC2 sec1 inactive | KCC2 bumet counter inactive | KCC2 sec2 inactive | HEK293 Tl flux inactive | KCC2 retest ouab inactive | HEK293 Tl flux2 inactive
COc1ccccc1/C=C(/C(=O)OCC(=O)Nc1ccc(N(C)C)cc1)c1ccccc1	none
O=C(NC(=S)Nc1nc(-c2ccccc2)cs1)c1ccco1	hERG rescue 25, KCNQ1 act 30, Cl transport mod 16 | KCC2 sec1 inconclusive | KCC2 bumet counter 0.045 | KCC2 sec2 inactive | HEK293 Tl flux 0.02 | KCC2 retest ouab 0.032 | HEK293 Tl flux2 0.012
O=C(NC(=S)Nc1c(Cl)ccc2nsnc12)c1ccco1	Cl transport mod 19 | KCC2 sec1 0.021 | KCC2 bumet counter 0.067 | KCC2 sec2 inactive | HEK293 Tl flux 0.025 | KCC2 retest ouab 0.045 | HEK293 Tl flux2 0.015
Cc1c(C(=O)NCCSCc2ccc(F)cc2)cnn1-c1ccc(Cl)cc1	Cl transport mod -3.83 | KCC2 sec1 inactive | KCC2 bumet counter inactive | KCC2 sec2 inconclusive | HEK293 Tl flux inactive | KCC2 retest ouab 0.0169 | HEK293 Tl flux2 inactive
CCc1ncc(CN2CCCC(C(=O)Nc3cccc(-c4ccc(F)cc4)c3)C2)cn1 (configuration not stated)	none (no result: Cl transport mod)
Cc1ccc2[nH]c(SCC(=O)N3CCOCC3)nc2c1C	none (no result: Cl transport mod) | KCC2 sec1 inactive | KCC2 bumet counter inactive | KCC2 sec2 inactive | HEK293 Tl flux inactive | KCC2 retest ouab inactive | HEK293 Tl flux2 inactive
O=C1/C(=C\c2ccco2)NC(=S)N1c1ccccc1	Cl transport mod 15 | KCC2 sec1 0.0146 | KCC2 bumet counter 0.0332 | KCC2 sec2 inactive | HEK293 Tl flux 0.0182 | KCC2 retest ouab inconclusive | HEK293 Tl flux2 0.0125
CC(=O)Oc1cc2c3c(c1)/C(=C1/SC(=S)NC1=O)C(=O)N3C(C)(C)C=C2C	Cl transport mod 12 | KCC2 sec1 inactive | KCC2 bumet counter 0.062 | KCC2 sec2 inactive | HEK293 Tl flux 0.017 | KCC2 retest ouab inactive | HEK293 Tl flux2 inactive
O=C(CSc1nnnn1-c1cccc(F)c1)NC1CC1	none (no result: KCNQ1 block, KCNK9 inh, hERG rescue, KCNQ1 act, Cl transport mod)
O=C(CSc1nc2ccc(N3CCOCC3)cc2c(=O)n1CCc1ccccc1)NCC1CCCO1 (configuration not stated)	Cl transport mod 6.7 | KCC2 sec1 inactive | KCC2 bumet counter 0.016 | KCC2 sec2 inactive | HEK293 Tl flux 0.009 | KCC2 retest ouab inactive | HEK293 Tl flux2 0.013
COc1ccc(CN2C(=O)C(C)Nc3ncnc(N4CCN(c5ccccc5)CC4)c32)cc1 (configuration not stated)	none (no result: KCNQ1 block, KCNK9 inh, hERG rescue, KCNQ1 act, Cl transport mod)
Cc1ccc(/C=C2/SC(=O)NC2=S)o1	Cl transport mod 94 (no result: KCNQ1 block, KCNK9 inh, hERG rescue, KCNQ1 act) | KCC2 sec1 inconclusive | KCC2 bumet counter 0.07 | KCC2 sec2 0.098 | HEK293 Tl flux 0.1 | KCC2 retest ouab 0.094 | HEK293 Tl flux2 0.099
CCN(C(=O)COC(=O)c1ccccc1NCCO)C1CCS(=O)(=O)C1 (configuration not stated)	none (no result: Cl transport mod)
COC(=O)c1cc2c([nH]c1=O)CCCC2=O	none (no result: KCNQ1 block, KCNK9 inh, hERG rescue, KCNQ1 act, Cl transport mod)
CC/C(Cc1ccccc1)=N\NC(=O)c1cc(C)oc1C	none
